pEC50, pIC50: −log10 of the molar value. Where “and” joins values, the source holds several entries; their conditions need not be identical. Identical values can stand only once. Blank lines part the entries; values can stand above or below the compound they belong to. Calls of active or inactive are those of the source. The calls are words filed in the database; no cut-off is given here.
Columns and labels:
[1] = target: T1, Glucose-dependent insulinotropic receptor (Homo sapiens, UniProt Q8TDV5); assay: Agonist activity at GPR119 expressed in HEK293 cells assessed as cAMP level by flash plate assay; format: functional, cell-based
T1 sequence (Q8TDV5 whole entry): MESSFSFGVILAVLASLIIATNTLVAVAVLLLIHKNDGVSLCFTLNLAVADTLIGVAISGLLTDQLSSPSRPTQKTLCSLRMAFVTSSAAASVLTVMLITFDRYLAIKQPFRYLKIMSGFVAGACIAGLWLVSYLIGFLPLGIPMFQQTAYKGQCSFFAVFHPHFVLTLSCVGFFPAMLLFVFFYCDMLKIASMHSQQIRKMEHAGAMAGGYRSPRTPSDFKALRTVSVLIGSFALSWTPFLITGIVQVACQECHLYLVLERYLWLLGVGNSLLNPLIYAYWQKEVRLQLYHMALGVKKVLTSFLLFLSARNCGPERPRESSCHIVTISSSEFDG
Outline: (§1)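 HEK293 cells transiently transfected with GPR119; crude plasma membranes prepared 48 h post-transfection. Membrane adenylyl cyclase read by FlashPlate cAMP kit: 15 µg membrane protein, 60 min at room temperature in 20 mM HEPES pH 7.4 with 10 µM GTP, 0.1 mM ATP, 500 µM IBMX, 10 mM phosphocreatine, creatine phosphokinase. cAMP from on-plate standard curve; usually n = 1 or 2.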

[2] = target: T1, Glucose-dependent insulinotropic receptor; assay: Agonist activity at […] transfected in Xenopus dermal melanophore assessed as dispersion of melatonin-induced pigmentation; format: functional
Outline: (§2)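 Cultured Xenopus dermal melanophores transiently transfected with GPR119 plasmid, plated in 384-well format. At 48 h post-transfection, pigment aggregated with melatonin (10nM, 1 h), then compounds applied for 1 h. Pigment dispersion read as absorbance (light transmission) to build concentration-response curves; EC50 with log SD, number of determinations given.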

[3] = target: T1, Glucose-dependent insulinotropic receptor; assay: Inverse agonist activity at GPR119 expressed in HEK293 cells assessed as cAMP level by flash plate assay; format: functional, cell-based; outline: as §1
[4] = Agonist activity at GPR119 in hamster HIT-T15 cells stimulation of assessed as cAMP production; format: functional, cell-based; details: Cricetinae
Mus musculus [5] = assay: Increase in glucose dependent insulin release in wild type C57BL/6J mouse at 20 mg/kg, po by oral glucose tolerance test; format: functional, organism-based; design: dose 20 mg/kg
[6] = Half life in Sprague-Dawley rat at 10 mg/kg, po; format: ADME, organism-based; design: dose 10 mg/kg, route oral; details: in vivo
Outline: (§3)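 Rat oral PK: single 10 mg/kg po dose; plasma tmax, Cmax, AUC, terminal t1/2 determined, with oral bioavailability (%F) also reported.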

[7] = AUC in Sprague-Dawley rat at 10 mg/kg, po; format: ADME, organism-based; design: dose 10 mg/kg, route oral; details: plasma; outline: as §3
Mus musculus [8] = assay: Increase in glucose dependent insulin release in GPR119 deficient C57BL/6J mouse at 20 mg/kg, po by oral glucose tolerance test; format: functional, organism-based; design: dose 20 mg/kg
[9] = Cmax in Sprague-Dawley rat at 10 mg/kg, po; format: ADME, organism-based; design: dose 10 mg/kg, route oral; details: in vivo; outline: as §3
[10] = Half life in C57BL/6J mouse at 10 mg/kg, po; format: ADME, organism-based; design: dose 10 mg/kg, route oral; details: in vivo
Outline: (§4)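 Mouse oral PK: C57/bl6J mice given a single 10 mg/kg po dose; plasma exposure profile used to derive tmax, Cmax, AUC (area under exposure curve) and terminal t1/2. No iv arm run in mouse.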

[11] = target: T2, Glucose-dependent insulinotropic receptor (Rattus norvegicus) (UniProt Q7TQN8); assay: Agonist activity at rat GPR119 transfected in Xenopus dermal melanophore assessed as dispersion of melatonin-induced pigmentation; format: functional; outline: as §2
T2 sequence (whole entry): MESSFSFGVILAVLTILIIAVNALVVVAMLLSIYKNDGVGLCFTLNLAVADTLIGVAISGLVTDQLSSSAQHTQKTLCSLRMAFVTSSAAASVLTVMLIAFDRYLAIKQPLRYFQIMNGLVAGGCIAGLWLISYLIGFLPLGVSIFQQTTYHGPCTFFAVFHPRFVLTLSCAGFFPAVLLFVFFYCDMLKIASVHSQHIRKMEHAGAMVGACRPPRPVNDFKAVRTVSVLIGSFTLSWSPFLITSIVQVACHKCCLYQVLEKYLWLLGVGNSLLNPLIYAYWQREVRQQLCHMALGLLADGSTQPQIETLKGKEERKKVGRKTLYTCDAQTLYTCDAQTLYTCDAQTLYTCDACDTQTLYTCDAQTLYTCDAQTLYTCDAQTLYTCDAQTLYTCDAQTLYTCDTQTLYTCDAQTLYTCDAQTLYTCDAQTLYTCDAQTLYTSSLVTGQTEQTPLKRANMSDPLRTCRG

[12] = target: T3, Glucose-dependent insulinotropic receptor (Mus musculus) (UniProt Q7TQP3); assay: Agonist activity at mouse GPR119 transfected in Xenopus dermal melanophore assessed as dispersion of melatonin-induced pigmentation; format: functional; outline: as §2
T3 sequence (whole entry): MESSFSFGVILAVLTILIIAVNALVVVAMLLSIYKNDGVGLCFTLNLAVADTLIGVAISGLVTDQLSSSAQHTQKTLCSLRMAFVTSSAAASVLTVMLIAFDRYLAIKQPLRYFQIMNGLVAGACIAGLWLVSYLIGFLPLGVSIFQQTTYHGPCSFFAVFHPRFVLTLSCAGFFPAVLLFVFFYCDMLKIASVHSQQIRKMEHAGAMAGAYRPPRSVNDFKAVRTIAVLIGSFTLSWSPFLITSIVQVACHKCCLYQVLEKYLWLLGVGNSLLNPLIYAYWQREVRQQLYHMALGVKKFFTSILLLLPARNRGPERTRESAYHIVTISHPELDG

[13] = AUC in C57BL/6J mouse at 10 mg/kg, po; format: ADME, organism-based; design: dose 10 mg/kg, route oral; details: plasma; outline: as §4
Macaca fascicularis = species: Macaca fascicularis; assay: Agonist activity at cynomolgus monkey GPR119 transfected in Xenopus dermal melanophore assessed as dispersion of melatonin-induced pigmentation; format: functional; outline: as §2
[14] = Cmax in C57BL/6J mouse at 10 mg/kg, po; format: ADME, organism-based; design: dose 10 mg/kg, route oral; details: in vivo; outline: as §4
[15] = Tmax in C57BL/6J mouse at 10 mg/kg, po; format: ADME, organism-based; design: dose 10 mg/kg, route oral; details: in vivo; outline: as §4
Mus musculus [16] = species: Mus musculus; assay: Increase in glucose dependent insulin release in diabetic KK/ay mouse by oral glucose tolerance test; format: functional, organism-based
[17] = Inhibition of cytochrome
[18] = Tmax in Sprague-Dawley rat at 10 mg/kg, po; format: ADME, organism-based; design: dose 10 mg/kg, route oral; details: in vivo; outline: as §3
[19] = Oral bioavailability in Sprague-Dawley rat at 10 mg/kg; format: ADME, organism-based; details: in vivo; outline: as §3
Rattus norvegicus = assay: Effect on glucose excursion in Sprague-Dawley rat at 30 mg/kg, po by oral glucose tolerance test; format: functional, organism-based; design: dose 30 mg/kg
[20] = target: Voltage-gated inwardly rectifying potassium channel KCNH2 (Homo sapiens, UniProt Q12809); assay: Inhibition of hERG upto 10 uM by patch clamp assay; format: toxicity
Sequence of Voltage-gated inwardly rectifying potassium channel KCNH2 (Q12809 whole entry): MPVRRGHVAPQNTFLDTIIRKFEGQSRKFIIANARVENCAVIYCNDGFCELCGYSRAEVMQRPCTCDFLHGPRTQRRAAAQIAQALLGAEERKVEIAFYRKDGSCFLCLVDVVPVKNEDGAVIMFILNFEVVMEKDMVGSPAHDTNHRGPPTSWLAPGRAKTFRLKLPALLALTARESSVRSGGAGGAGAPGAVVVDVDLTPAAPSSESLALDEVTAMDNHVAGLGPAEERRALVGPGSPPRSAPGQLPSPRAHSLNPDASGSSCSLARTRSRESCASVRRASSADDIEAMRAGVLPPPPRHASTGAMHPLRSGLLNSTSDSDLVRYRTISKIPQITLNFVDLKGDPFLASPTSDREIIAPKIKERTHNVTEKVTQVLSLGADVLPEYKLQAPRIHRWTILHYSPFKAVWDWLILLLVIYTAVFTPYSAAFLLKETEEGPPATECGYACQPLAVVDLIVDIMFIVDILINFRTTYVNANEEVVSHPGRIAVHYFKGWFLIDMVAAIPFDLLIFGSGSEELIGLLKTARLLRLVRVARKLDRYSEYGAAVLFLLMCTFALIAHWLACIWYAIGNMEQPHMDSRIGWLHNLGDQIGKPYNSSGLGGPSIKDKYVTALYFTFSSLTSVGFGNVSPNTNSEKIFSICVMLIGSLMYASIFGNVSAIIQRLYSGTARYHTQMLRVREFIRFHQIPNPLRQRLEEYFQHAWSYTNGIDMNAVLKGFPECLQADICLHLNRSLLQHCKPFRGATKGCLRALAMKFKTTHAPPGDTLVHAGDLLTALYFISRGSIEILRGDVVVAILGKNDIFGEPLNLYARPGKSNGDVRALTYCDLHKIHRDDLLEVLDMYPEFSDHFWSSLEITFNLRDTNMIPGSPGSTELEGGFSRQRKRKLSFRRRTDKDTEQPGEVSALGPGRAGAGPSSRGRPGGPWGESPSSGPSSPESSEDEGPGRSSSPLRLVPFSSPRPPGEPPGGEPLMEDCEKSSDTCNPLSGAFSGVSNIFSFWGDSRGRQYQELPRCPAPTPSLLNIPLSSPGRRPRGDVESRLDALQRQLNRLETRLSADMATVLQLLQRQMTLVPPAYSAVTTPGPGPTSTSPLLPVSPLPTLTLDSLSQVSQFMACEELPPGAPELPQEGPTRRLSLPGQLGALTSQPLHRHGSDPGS
Outline: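 hERG channel current measured by patch clamp, compound tested up to 10 µM.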

Canis lupus familiaris = species: Canis lupus familiaris; assay: Agonist activity at dog GPR119 transfected in Xenopus dermal melanophore assessed as dispersion of melatonin-induced pigmentation; format: functional; outline: as §2

pEC50 [1]: 5.77
SMILES: CCOC(=O)C1CCN(c2ncnc(Oc3ccc(CCC(C)=O)cc3)c2[N+](=O)[O-])CC1

pEC50 [2]: 8.33
SMILES: CCCS(=O)(=O)c1ccc(Nc2ncnc(N3CCC(c4nc(C(C)C)no4)CC3)c2[N+](=O)[O-])cc1

pIC50 [3]: 7.08
SMILES: CCOC(=O)C1CCN(c2ncnc(Oc3cc(C(F)(F)F)nn3C)c2[N+](=O)[O-])CC1

pEC50 [2]: 6.37
SMILES: CCCc1noc(C2CCN(c3ncnc(Nc4ccc(S(C)(=O)=O)cc4)c3[N+](=O)[O-])CC2)n1

pEC50 [2]: 6.18
SMILES: CS(=O)(=O)c1ccc(Nc2ncnc(N3CCC(c4nc(-c5cccnc5)[n-][o+]4)CC3)c2[N+](=O)[O-])cc1

pEC50 [2]: 8.47
SMILES: CC(C)c1noc(C2CCN(c3ncnc(Nc4ccc(S(C)(=O)=O)c(F)c4)c3[N+](=O)[O-])CC2)n1

pEC50 [2]: 7.62
SMILES: CS(=O)(=O)c1ccc(Nc2ncnc(N3CCC(c4nc(-c5cccc(C(F)(F)F)c5)no4)CC3)c2[N+](=O)[O-])cc1

pEC50 [2]: 7.77
SMILES: CCS(=O)(=O)c1ccc(Nc2ncnc(N3CCC(c4nc(C(C)C)no4)CC3)c2[N+](=O)[O-])cc1

pEC50 [2]: 7.60
SMILES: CS(=O)(=O)c1ccc(Nc2ncnc(N3CCC(c4nc(C5CC5)no4)CC3)c2[N+](=O)[O-])cc1

pEC50 [4]: 8.33 | half-life [6]: 66 min | AUC [7]: 263 ng·h/mL | Cmax [9]: 126 ng/mL and 250 nM | half-life [10]: 204 min | Activity [11]: 14 nM | Activity [12]: 12 nM | AUC [13]: 19800 ng·h/mL | pEC50 [2]: 9.17 | Cmax [14]: 4980 ng/mL | Tmax [15]: 30 min | Activity [17]: inactive | Tmax [18]: 1 h | bioavailability [19]: 12%
SMILES: CC(C)c1noc(C2CCN(c3ncnc(Nc4ccc(S(C)(=O)=O)cc4F)c3[N+](=O)[O-])CC2)n1
Activity (Mus musculus [5]): Active | Activity (Mus musculus [8]): inactive | Activity (Macaca fascicularis): 0.4 nM | Activity (Mus musculus [16]): Active | Activity (Rattus norvegicus): inactive | Activity [20]: Not Active | Activity (Canis lupus familiaris): 1.6 nM

pEC50 [1]: 5.52
SMILES: CCOC(=O)C1CCN(c2ncnc(Oc3ccc(S(N)(=O)=O)cc3)c2[N+](=O)[O-])CC1

pEC50 [2]: 8.10
SMILES: CC(C)c1nc(C2CCN(c3ncnc(Nc4ccc(S(=O)(=O)C(C)C)cc4F)c3[N+](=O)[O-])CC2)[o+][n-]1

pEC50 [2]: 8.15
SMILES: CCS(=O)(=O)c1ccc(Nc2ncnc(N3CCC(c4nc(C(C)C)[n-][o+]4)CC3)c2[N+](=O)[O-])c(F)c1

pIC50 [3]: 7.30
SMILES: CCOC(=O)C1CCN(c2ncnc(Oc3ccc(Br)cc3)c2[N+](=O)[O-])CC1

pEC50 [2]: 7.77
SMILES: CC[S+]([O-])c1ccc(Nc2ncnc(N3CCC(c4nc(C(C)C)no4)CC3)c2[N+](=O)[O-])cc1 (stereo not drawn)

pEC50 [2]: 8.24
SMILES: CC(C)c1noc(C2CCN(c3ncnc(Nc4ccc(S(C)(=O)=O)cc4)c3[N+](=O)[O-])CC2)n1

pEC50 [2]: 8.11
SMILES: CC(C)c1noc(C2CCN(c3ncnc(Nc4ccc(S(=O)(=O)C(C)C)cc4)c3[N+](=O)[O-])CC2)n1

pEC50 [2]: 6.96
SMILES: CCSc1ccc(Nc2ncnc(N3CCC(c4nc(C(C)C)no4)CC3)c2[N+](=O)[O-])cc1

pEC50 [1]: 5.92
SMILES: CCOC(=O)C1CCN(c2ncnc(Nc3ccc(S(C)(=O)=O)cc3)c2[N+](=O)[O-])CC1

pEC50 [2]: 8.82
SMILES: CC(C)(C)c1noc(C2CCN(c3ncnc(Nc4ccc(S(C)(=O)=O)cc4)c3[N+](=O)[O-])CC2)n1

pEC50 [1]: 5.60
SMILES: CCOC(=O)C1CCN(c2ncnc(Oc3ccc(-n4cncn4)cc3)c2[N+](=O)[O-])CC1

pEC50 [2]: 6.80
SMILES: CS(=O)(=O)c1ccc(Nc2ncnc(N3CCC(c4nc(CC5CC5)no4)CC3)c2[N+](=O)[O-])cc1

pEC50 [2]: 8.00
SMILES: CCc1noc(C2CCN(c3ncnc(Nc4ccc(S(C)(=O)=O)cc4)c3[N+](=O)[O-])CC2)n1

pEC50 [1]: 5.72
SMILES: CCOC(=O)C1CCN(c2ncnc(Oc3ccc(S(C)(=O)=O)cc3)c2[N+](=O)[O-])CC1

pEC50 [2]: 6.59
SMILES: Cc1noc(C2CCN(c3ncnc(Nc4ccc(S(C)(=O)=O)cc4)c3[N+](=O)[O-])CC2)n1

pEC50 [1]: 6.40
SMILES: CCOC(=O)C1CCN(c2ncnc(Nc3ccc(-n4cncn4)cc3)c2[N+](=O)[O-])CC1

pIC50 [3]: 6.30
SMILES: CCOC(=O)C1CCN(c2ncnc(Oc3ccc(OCCOC)cc3)c2[N+](=O)[O-])CC1

pEC50 [1]: 6.00
SMILES: CCOC(=O)C1CCN(c2ncnc(Oc3ccc(C(=O)CC(=O)OC)cc3)c2[N+](=O)[O-])CC1

Reference: ChEMBL document CHEMBL1139413, “Discovery of the first potent and orally efficacious agonist of the orphan G-protein coupled receptor 119” (J Med Chem, 2008)
